Among the data in ChEMBL document CHEMBL1146466, “Immunomodulatory constituents from an Ascomycete, Chaetomium seminudum” (J Nat Prod, 2004) are IC50 values, retold here.

Broadly, the IC50 is the concentration needed to halve the response being measured.

Structures are written as SMILES. Values after ≈ are worked out from the molar mass of the structure shown.

A short description of assay [1]: Immunosuppressive activity in BALB/c mouse splenic T lymphocytes assessed as inhibition of Con A-induced cell proliferation after 72 hrs by MTT assay. It is filed as functional, cell-based. The procedure, abridged:
(§1)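 Splenocytes from three male BALB/c mice (7-11 weeks) at 8.0 × 10^6 cells/mL in FBS/RPMI, stimulated with LPS (B cells) or Con A (T cells) at 70% of the optimum dose from a dose-response curve. Samples were dissolved in 1.0% EtOH/medium and incubated 72 h at 37 °C in 5% CO2. MTT (5.0 mg/mL stock) was added for 4 h, formazan extracted into DMSO, and A570/630 read. Proliferation was expressed as % of no-sample control, in triplicate. IC50 came from a 7-concentration curve.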
In general terms: Tetrazolium assays rely on reduction of a dye to a coloured formazan, in cell work by metabolically active cells.

The nature of assay [2]: Immunosuppressive activity in BALB/c mouse splenic B lymphocytes assessed as inhibition of LPS-induced cell proliferation after 72 hrs by MTT assay. It is filed as functional, cell-based. The procedure, abridged:
as §1

In the case of `Cn1cnc([N+](=O)[O-])c1Sc1ncnc2[nH]cnc12` [AZATHIOPRINE], the IC50 in assay [1] and in assay [2] was 2700 ng/mL (≈ 9740 nM) throughout.
With `CN1C(=O)[C@]2(Cc3cn([C@]45C[C@@]67SS[C@@](CO)(C(=O)N6[C@H]4Nc4ccccc45)N(C)C7=O)c4ccccc34)SS[C@@]1(CO)C(=O)N2C` [CHETOMIN], the concentration for half-maximal inhibition (IC50) in assay [1] is 170 ng/mL (≈ 239 nM); in assay [2], 90 ng/mL (≈ 127 nM).
The matching figures for `CN1C(=O)[C@]2(Cc3cn([C@]45C[C@@]67SSS[C@@](CO)(C(=O)N6[C@H]4Nc4ccccc45)N(C)C7=O)c4ccccc34)SS[C@@]1(CO)C(=O)N2C` [CHETOSEMINUDIN A]: 180 ng/mL (≈ 242 nM) and 130 ng/mL (≈ 175 nM).
With `CS[C@]1(Cc2c[nH]c3ccccc23)NC(=O)[C@](CO)(SC)N(C)C1=O` [CHETOSEMINUDIN B], in assay [1], the IC50 was 24000 ng/mL (≈ 63200 nM).
Still for that read-out and setting: as for `CS[C@]1(CO)NC(=O)[C@](Cc2c[nH]c3ccccc23)(SC)NC1=O` [CHETOSEMINUDIN C], the figure is > 50000 ng/mL.
In the case of `C=CC[C@@H]1/C=C(\C)C[C@H](C)C[C@H](OC)[C@H]2O[C@@](O)(C(=O)C(=O)N3CCCC[C@H]3C(=O)O[C@H](/C(C)=C/[C@@H]3CC[C@@H](O)[C@H](OC)C3)[C@H](C)[C@@H](O)CC1=O)[C@H](C)C[C@@H]2OC` [TACROLIMUS ANHYDROUS], the IC50 amounted to 0.015 ng/mL (≈ 0.0187 nM) in assay [1] and 1.6 ng/mL (≈ 1.99 nM) in assay [2].
